From ChEMBL document CHEMBL1148613, “Synthesis and biological evaluation of novel phenylcarbazoles as potential anticancer agents” (J Med Chem, 2006)

Tests used:
[1] = Inhibitory activity against CDK1/Cyclin B from starfish oocytes; design: species or system Marthasterias glacialis; details: oocyte
Procedure, shortened: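 Starfish oocyte (M phase) CDK1/cyclin B, affinity-purified on p9CKShs1-sepharose. Buffer C (25 mM Mops pH 7.2, β-glycerophosphate, p-nitrophenyl phosphate, EGTA, 15 mM MgCl2, DTT, vanadate, phenyl phosphate), 1 mg/mL histone H1, 15 µM [γ-33P]ATP, 10 min at 30 °C. Read by P81 phosphocellulose binding, washing and scintillation counting; activity as percent of uninhibited control, DMSO controls.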

[2] = target: Cyclin-dependent kinase 5/CDK5 activator 1 (Homo sapiens, UniProt Q00535); experiment: Inhibitory activity against CDK5/p25; type: protein-complex assay
Procedure, shortened: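 Recombinant mammalian CDK5 and p25, expressed in E. coli as GST fusions, glutathione-agarose purified and mixed in equal amounts. Assayed in buffer C pH 7.2 with 1 mg/mL histone H1 and 15 µM [γ-33P]ATP, 10 min at 30 °C. P81 filter binding and scintillation counting; activity as percent of maximal activity without inhibitor.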

CEM/C2 = experiment: Cytotoxicity against camptothecin-resistant human leukemic CEMC2 cell line; type: functional, cell-based
Procedure, shortened: (§1)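 Human leukemia cells (CEM, or topoisomerase I-deficient CEM/C2) grown at 37 °C, 5% CO2 in RPMI 1640 with 10% FBS, glucose, HEPES, pyruvate and antibiotics. 2 × 10^4 exponentially growing cells seeded with graded drug concentrations, 72 h at 37 °C. Tetrazolium dye (CellTiter 96 aqueous one-solution) added for a further 2 h, absorbance read at 492 nm; IC50 reported.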

CCRF-CEM = experiment: Cytotoxicity against human leukemic CEM cell line; type: functional, cell-based; procedure, shortened: as §1
[3] = target: Glycogen synthase kinase-3 (Homo sapiens, UniProt P49840+P49841); experiment: Inhibitory activity against GSK3 from porcine brain; design: species or system Sus scrofa; details: target entry is the homologue from another species
Procedure, shortened: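 GSK-3α/β purified from porcine brain on immobilized axin, diluted 1/100 in BSA/DTT. Buffer A (25 mM Tris-HCl pH 7.5, 10 mM MgCl2, EGTA, DTT, 50 µg/mL heparin), GS-1 peptide substrate (5 µL of 40 µM), 15 µM [γ-33P]ATP, 30 min at 30 °C. P81 phosphocellulose filters washed in dilute phosphoric acid and counted; activity relative to no-inhibitor control.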

Chain of Cyclin-dependent kinase 5/CDK5 activator 1 (Q00535 whole entry, the tested form may be a part): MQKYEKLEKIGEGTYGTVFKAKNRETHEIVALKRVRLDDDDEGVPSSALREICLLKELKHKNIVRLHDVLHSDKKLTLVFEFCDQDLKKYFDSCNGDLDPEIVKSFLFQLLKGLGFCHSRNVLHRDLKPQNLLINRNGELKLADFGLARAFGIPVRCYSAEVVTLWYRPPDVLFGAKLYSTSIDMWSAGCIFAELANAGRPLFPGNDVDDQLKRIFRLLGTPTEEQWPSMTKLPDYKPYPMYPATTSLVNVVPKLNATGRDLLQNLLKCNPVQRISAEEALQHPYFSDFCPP
Chain of Cyclin-dependent kinase 5/CDK5 activator 1 (Q15078 whole entry, further chain, the tested form may be a part): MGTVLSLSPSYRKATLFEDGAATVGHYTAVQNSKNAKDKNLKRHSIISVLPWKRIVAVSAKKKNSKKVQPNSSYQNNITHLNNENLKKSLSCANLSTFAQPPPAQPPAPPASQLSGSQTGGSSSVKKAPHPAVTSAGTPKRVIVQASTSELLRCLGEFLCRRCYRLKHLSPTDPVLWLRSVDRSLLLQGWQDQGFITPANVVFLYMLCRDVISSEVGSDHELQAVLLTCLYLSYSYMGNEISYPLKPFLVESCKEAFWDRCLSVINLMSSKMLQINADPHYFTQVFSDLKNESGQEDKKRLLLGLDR

Compound | IC50 [2] [µM] | IC50 [3] [µM] | IC50 [1] [µM] | IC50 (CEM/C2) [µM] | IC50 (CCRF-CEM) [µM]
CN1C(=O)c2c(c3c4cc(O)ccc4[nH]c3c3ccccc23)C1=O | > 10 | – | > 10 | 4.17 | 1.64
O=C1OC(=O)c2c1c1ccccc1c1[nH]c3ccccc3c21 | > 10 | – | > 10 | > 50 | > 25
O=C1c2c(c3c4cc(O)ccc4[nH]c3c3ccccc23)C(=O)N1CCc1c[nH]cn1 | > 10 | – | > 10 | 1.9 | 0.715
CN(C)CCN1C(=O)c2c(c3c4cc(O)ccc4[nH]c3c3ccccc23)C1=O | > 10 | – | > 10 | 0.0187 | 0.0122
O=C1c2c(c3c4cc(O)ccc4[nH]c3c3ccccc23)C(=O)N1C(CO)CO | > 10 | – | > 10 | 4.96 | 2.84
O=C1c2c(c3c4ccccc4[nH]c3c3ccccc23)C(=O)N1C(CO)CO | > 10 | – | > 10 | 4.95 | 3.71

More lines, main results first:

IC50 [2] [µM] | IC50 [3] [µM] | Compound | IC50 [1] [µM] | IC50 (CEM/C2) [µM] | IC50 (CCRF-CEM) [µM]
> 10 | – | CN1C(=O)c2c(c3c4ccccc4[nH]c3c3ccccc23)C1=O | > 10 | > 100 | > 100
> 10 | – | O=C1c2c(c3c4ccccc4[nH]c3c3ccccc23)C(=O)N1CCc1c[nH]cn1 | > 10 | 2.92 | 1.58
8.5 | 20 | O=C1NC(=O)c2c1c1ccccc1c1[nH]c3ccccc3c21 | 80 | > 100 | > 100
> 10 | – | O=C1OC(=O)c2c1c1ccccc1c1[nH]c3ccc(O)cc3c21 | > 10 | 32.3 | 14.7
> 10 | – | CN(C)CCN1C(=O)c2c(c3c4ccccc4[nH]c3c3ccccc23)C1=O | > 10 | 0.335 | 0.11
0.25 | 0.46 | O=C1NC(=O)c2c1c1ccccc1c1[nH]c3ccc(O)cc3c21 | 0.58 | > 25 | > 25
